# From publication PMC7813200 (Neuro-oncology Advances, 2020)
# Entries after “also recorded” stand apart in the source; their conditions may differ.
# How the values were obtained:
# MGG8 cells [1] = experiment: cells in S phase, BrdU incorporation, MGG8; type: cell-based, human; conditions: NOC 3 μM
# T98G cells [2] = experiment: cells in S phase, BrdU incorporation, T98G; type: cell-based, human
# MGG8 cells [3] = experiment: cell viability WST-1, MGG8; type: cell-based, human; conditions: 72 h
# [4] = system: six human glioma cell lines (SF-268, SF-295, SF-539, SNB-19, SNB-75, U251); experiment: NCI-60 cell line panel, six glioma lines; type: cell-based; conditions: read-out: IC50s (growth inhibition, TGI50 in Figure 2A)
# PDGFB-glioma = experiment: RCAS/tv-a PDGFB glioma mouse model; type: in vivo; conditions: for tumor density by olig-2 immunostaining: each arm at its regimen (ST-401 regimen 2; TMZ 50 mg/kg); for necrotic area: end-stage histopathology, each arm at its regimen
# tubulin = tubulin assembly, pelleting assay; type: biochemical; conditions: compared to ST-360
# Summary of the method: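 Tubulin assembly assessed by pelleting assay, with release of free tubulin measured. Mean ± SEM from 3 to 5 experiments.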
# COLO205 cells = experiment: NCI-60 cancer cell panel, COLO205; type: cell-based; conditions: Homo sapiens, COLO 205
# [5] = system: tubulin (colchicine site); experiment: [3H]colchicine binding to purified tubulin; conditions: 5 μM compound; mean of n = 3
# HCT116 cells = experiment: live cell imaging of MT assembly rates; type: cell-based, human
# Summary of the method: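 HCT116 cells expressing EB1-GFP to label growing microtubule ends. Imaged at a single Z-plane at 500-ms intervals. Assembly rates scored in interphase cells by particle tracking, before treatment and again after compound wash-out (POST).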
# [6] = pharmacokinetics, plasma and brain by LC-MS; type: in vivo, mouse
# [7] = system: COLO205 cell-derived subcutaneous xenografts; experiment: COLO205 xenograft flank tumor model; type: in vivo, mouse
# CD1 mice = experiment: maximal tolerated dose and dose range finding; type: in vivo, mouse; conditions: bidaily i.p. 20 mg/kg, 5 days/week for 4 weeks
# Summary of the method: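 CD1 mice dosed i.p. at 5, 10, 20, 50, 100 or 150 mg/kg, or with the corresponding volume of no-drug formulation (vehicle). Monitored for signs of general distress. Regimen 2: 20 mg/kg i.p. bidaily, 5 days/week for 4 weeks.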
# [8] = system: PD-glioma isolates (proneural, mesenchymal, classical, MGG8); experiment: viability of PD-glioma isolates; type: cell-based; conditions: Homo sapiens, read-out: IC50, antitumor activity (viability, WST-1)
# T98G cells [9] = experiment: cell viability WST-1, T98G; type: cell-based; conditions: Homo sapiens, 72 h, read-out: IC50, overall cell viability
# BG5 PD-glioma cells = experiment: tumor microtube; type: cell-based, human; conditions: Y-27632 50 μM
# Summary of the method: (§1)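 GFP-expressing patient-derived S24 and BG5 glioma cells treated with increasing test-compound concentrations (e.g. 30 and 300 nM) or controls: DMSO 1% vehicle, Y-27632 50 μM, nocodazole 300 nM. Stained with Ho342/EthD2. TM number and length per cell quantified semi-automatically from immunofluorescence images via a machine learning-based workflow. Two-way ANOVA, Tukey post-test.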
# S24 PD-glioma cells [10] = experiment: tumor microtube; type: cell-based, human; conditions: Y-27632 50 μM
# Summary of the method: as §1
# S24 PD-glioma cells [11] = experiment: cell death of S24 PD-glioma; type: cell-based, human; conditions: Y-27632 50 mM (as printed in Figure S3), 24 h
# Summary of the method: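 GFP-expressing patient-derived S24 glioma cells treated alongside vehicle (DMSO 1%), then stained with Ho342 and EthD2 and imaged by fluorescence microscopy.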
smiles,measurement,setting,value
"COC(=O)Nc1nc2ccc(C(=O)c3cccs3)cc2[nH]1 [NOC, nocodazole, reference compound]",effect on number of cells in S phase,MGG8 cells [1],reduce; also recorded: overall less active
same,effect on number of cells in S phase,"T98G cells [2]; NOC 3 μM, BrdU",Lack of response
same,reduction of cell viability,"MGG8 cells [3]; NOC 3 µM, WST-1",18%
"CCn1c2ccccc2c2cc(C(O)c3cccc4ncccc34)ccc21 (centres unmarked) [ST-401, (9‐ethyl‐9H‐carbazol‐3‐yl)(quinolin‐5‐yl)methanol]",IC50,[4],0.023 to 0.069 µM
same,average survival,PDGFB-glioma; ST-401+RT arm,50 days
same,average survival,PDGFB-glioma; ST-401+TMZ arm,46 days
same,"effect on average median survival, single agent",PDGFB-glioma; ST-401 regimen 2,did not affect average median survival
same,enhancement of the therapeutic efficacy of RT,PDGFB-glioma; ST-401 regimen 2 + RT single dose 10-Gy,66%
same,enhancement of the therapeutic efficacy of TMZ,PDGFB-glioma; ST-401 regimen 2 + TMZ 50 mg/kg,60%
same,increase in mitotic figures versus control arm,"PDGFB-glioma; ST-401 regimen 2, H&E, end stage",69%
same,increase in tumor density (relative area of HA expression),"PDGFB-glioma; ST-401 regimen 2, semi-quantitative IHC",54%
same,tumor density by olig-2 immunostaining,PDGFB-glioma,increase
same,necrotic area,PDGFB-glioma,did not reach significance
same,MT disassembly (Δ release of free tubulin),tubulin,greater MT disassembly
same,IC50,COLO205 cells,0.038 µM
same,response on number of cells in S phase,"T98G cells [2]; 72 h, BrdU incorporation, concentration-response",absent
same,competition for [3H]colchicine binding to tubulin,[5],89%
same,time for MT assembly to reach initial rates after wash-out,"HCT116 cells; 100 nM, after wash-out",≤ 15 min
same,reduction in MT assembly rate,"HCT116 cells; 100 nM, interphase cells, compared to NOC 100 nM",milder reduction
same,inhibition of MT assembly,"HCT116 cells; 200 nM, within 15 min",completely and reversibly inhibited all MT assembly
same,time plasma levels remained above 250 nM,[6]; bidaily i.p. injections of 20 mg/kg,approximately 16 h
same,half-life,"[6]; mouse, brain, ip, 150 mg/kg",~6 h
same,concentration reached in brain,[6]; single i.p. 150 mg/kg,micromolar concentrations
same,concentration reached in brain,"[6]; single i.p. 20 and 5 mg/kg, 30 min",micromolar concentrations
same,plasma concentration,"[6]; three i.p. injections of 20 mg/kg separated by 8 and 16 h, over 24 h",above 250 nM
same,treated tumors that stopped growing despite ending the treatment,[7]; Regimen 2,approximately 50%
same,life-expectancy / survival of treated mice,"[7]; Regimen 2, n = 10 mice per arm",significant increase in average survival; also recorded: doubling
same,time without recurrence after ending treatment,[7]; tumors that stopped growing,≥ 28 days
same,adverse effects (Regimen 2),CD1 mice,did not trigger adverse effects
same,IC50,[8],0.024 to 0.047 µM
same,IC50,T98G cells [9],0.036 µM
same,IC50,"MGG8 cells [3]; Homo sapiens, read-out: IC50, overall cell viability",0.014 µM
"Cn1nnc2c(C(N)=O)ncn2c1=O [TMZ, temozolomide, reference compound]",average median survival,"PDGFB-glioma; TMZ 50 mg/kg once per day, 5 days/week for 4 weeks, control 20 days",30 days
same,extension of average median survival,"PDGFB-glioma; TMZ 50 mg/kg once per day, 5 days/week for 4 weeks, versus control",50%
same,tumor density by olig-2 immunostaining,PDGFB-glioma,increase
same,necrotic area,PDGFB-glioma,unchanged
C[C@@H](N)[C@H]1CC[C@H](C(=O)Nc2ccncc2)CC1 [Y-27632],effect on TM length/cell,BG5 PD-glioma cells,increased
same,effect on TM number/cell,BG5 PD-glioma cells,increased
same,effect on TM length/cell,S24 PD-glioma cells [10],increased
same,effect on TM number/cell,S24 PD-glioma cells [10],increased
same,effect on cell death / viability,S24 PD-glioma cells [11],did not affect cell viability
